Data set [1] can be described thus: Drug distribution in NCI-H1975 tumor bearing nude mouse model assessed as tumor to kidney ratio of triptolide metabolite at 2 mg/kg, iv by LC-MS analysis. Format: ADME, organism-based. The settings on record: in vivo. In outline:
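NCI-H1975 xenograft mice, tumors about 500 mm3, 3 per group, fasted 12 h with water available. Given 2 mg/kg iv and sacrificed 1 h later. Heart, liver, lung, kidney and tumor weighed and flash-frozen. 1.0 g tissue homogenized in 2.0 mL saline, methanol-precipitated, reconstituted. Parent, triptolide succinate and triptolide measured by LC-MS; tumor/organ ratios calculated.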

A short description of data set [2]: Stability in human serum measured upto 72 hrs by HPLC analysis. The class given is ADME, cell-free. An outline of the steps:
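15 µM test agent incubated with human or mouse serum at 37 °C for 0, 0.5, 1, 8, 12, 18, 60 and 72 h. Samples stored at −80 °C, protein precipitated with 200 µL methanol, vortexed and sonicated 5 min. Intact agent and released triptolide measured by HPLC at 220 nm, in duplicate.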

Data set [3] relates to NCI-H460. In words: Cytotoxicity against human NCI-H460 cells incubated for 72 hrs by MTT assay. Format: functional, cell-based. The settings on record: NCI-H460, 72 h. In outline:
(§1)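 Cells seeded at 4000/well, incubated overnight, then exposed to a range of concentrations, or DMSO vehicle, for 72 h. MTT (5 mg/mL solution) added for 4 h and formazan dissolved in DMSO. Absorbance read at 570 nm, and IC50 derived from the curves. Tumor lines were grown in RPMI 1640; HUVEC, HaCaT and LO2 were grown in DMEM, each with 10% FBS at 37 °C and 5% CO2.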
In general terms: Tetrazolium assays rely on reduction of a dye to a coloured formazan, in cell work by metabolically active cells.

Data set [4] can be described thus: Cytotoxicity against HUVEC incubated for 72 hrs by MTT assay. The class given is toxicity, cell-based. The settings on record: human, HUVEC cells. In outline: as §1
A short description of data set [5]: Toxicity in BALB/c nude mouse xenografted with human NCI-H1975 cells assessed as morphological changes in testis at 1 mg/kg administered ip, qd for 2 weeks. The conditions noted are these: in vivo, 336 h.
Data set [6] can be described thus: Half life in NCI-H1975 tumor bearing nude mouse model serum at 1 mg/kg, iv. The class given is ADME, organism-based.
In data set [7] the test system is NCI-H460. As to the kind of experiment: Induction of apoptosis in human NCI-H460 cells assessed as early apoptotic cells at 20 uM measured after 48 hrs by Annexin V-FITC/PI staining method (reference value: 3.26%). Format: functional.

As for `CC(C)[C@]12O[C@H]1[C@@H]1O[C@]13[C@]1(O[C@H]1C[C@H]1C4=C(CC[C@@]13C)C(=O)OC4)[C@@H]2OC(=O)CCC(=O)O[C@H]1C(O)O[C@H](CO)[C@@H](O)[C@@H]1O` (some centres not stated), the Ratio in data set [1] is 18.8. In data set [2], the Stability entry was “Stable”. Half-maximal inhibition in the data set on NCI-H460 [3] (IC50) required 0.87 µM. The compound further returned an IC50 at 72 h in data set [4] of 8.55 µM. Besides, the Activity entry is listed as “Non-Toxic” in data set [5] and 35.1% in the data set with NCI-H460 [7]. In addition, in data set [6], the half-life is 19.2 min.

As a reminder, the IC50 is the concentration that gives 50% inhibition. The half-life is the time needed for the level to fall by half in the phase considered.
